Assay results from ChEMBL document CHEMBL1157314, “Antibacterial, partially acetylated oligorhamnosides from Cleistopholis patens” (2006).
Values after ≈ are worked out from the molar mass of the structure shown.

Legend:
Format in all cases: functional
[1] = tested on: Staphylococcus aureus; assay: Antibacterial activity against oxacillin-resistant Staphylococcus aureus ATCC 33591 after 24 hrs by broth microdilution method; conditions: ATCC 33591, 24 h
Procedure, shortened: (§1)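 Broth microdilution following NCCLS M7-A6 (2003), with inoculum at the recommended densities. Isolates were placed into panel wells with an autoinoculator and grown in cation-adjusted Mueller-Hinton broth at 35°C in ambient air for overnight to 24 h. Panels were read by eye, and the MIC was taken as no visible growth.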

[2] = tested on: Streptococcus; assay: Antibacterial activity against levofloxacin-resistant beta-haemolytic sStreptococcus 19-756A isolate after 24 hrs by broth microdilution method; procedure, shortened: as §1
[3] = tested on: Staphylococcus aureus; assay: Antibacterial activity against mupirocin-resistant Staphylococcus aureus 4-90A isolate after 24 hrs by broth microdilution method; procedure, shortened: as §1
[4] = tested on: Streptococcus; assay: Antibacterial activity against linezolid-resistant viridans group Streptococcus 27-2832A isolate after 24 hrs by broth microdilution method; procedure, shortened: as §1
[5] = tested on: Enterococcus faecium; assay: Antibacterial activity against vancomycin-resistant Enterococcus faecium 103-1232D isolate with vanB phenotype after 24 hrs by broth microdilution method; procedure, shortened: as §1
[6] = tested on: Staphylococcus aureus; assay: Antibacterial activity against linezolid-resistant Staphylococcus aureus 106-12591A isolate after 24 hrs by broth microdilution method; procedure, shortened: as §1
[7] = tested on: Staphylococcus epidermidis; assay: Antibacterial activity against oxacillin-susceptible Staphylococcus epidermidis isolate 12-1788A isolate after 24 hrs by broth microdilution method
[8] = tested on: Enterococcus faecalis; assay: Antibacterial activity against vancomycin-resistant Enterococcus faecalis 82-876D with vanB phenotype isolate after 24 hrs by broth microdilution method; procedure, shortened: as §1
[9] = tested on: Staphylococcus aureus; assay: Antibacterial activity against methicillin-resistant Staphylococcus aureus 78-13607A after 24 hrs by broth microdilution method; procedure, shortened: as §1
[10] = tested on: Corynebacterium sp.; assay: Antibacterial activity against rifampin-resistant Corynebacterium sp. 58-9161A isolate after 24 hrs by broth microdilution method; procedure, shortened: as §1
[11] = tested on: Streptococcus; assay: Antibacterial activity against erythromycin-resistant and clindamycin-susceptible beta-haemolytic sStreptococcus 109-820D isolate after 24 hrs by broth microdilution method; procedure, shortened: as §1
[12] = tested on: Pseudomonas aeruginosa; assay: Antibacterial activity against sPseudomonas aeruginosa ATCC 27853 after 24 hrs by broth microdilution method; conditions: ATCC 27853, 24 h
Procedure, shortened: (§2)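 Broth microdilution following NCCLS M7-A6 (2003) inocula; isolates transferred aseptically into panel wells with an autoinoculator; cation-adjusted Mueller-Hinton broth; incubated overnight to 24 h at 35°C in ambient air; panels read by eye, MIC taken as lowest concentration with no visible growth.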

[13] = tested on: Enterococcus faecalis; assay: Antibacterial activity against vancomycin-resistant Enterococcus faecalis 48-22D isolate with vanA phenotype after 24 hrs by broth microdilution method; procedure, shortened: as §1
[14] = tested on: Streptococcus pyogenes; assay: Antibacterial activity against erythromycin-resistant Streptococcus pyogenes 91-8747 isolate after 24 hrs by broth microdilution method; procedure, shortened: as §1
[15] = tested on: Streptococcus; assay: Antibacterial activity against erythromycin and clindamycin-resistant beta-haemolytic sStreptococcus 91-526D isolate after 24 hrs by broth microdilution method; procedure, shortened: as §1
[16] = tested on: Enterococcus faecium; assay: Antibacterial activity against quinupristin/dalfopristin-resistant Enterococcus faecium 65-1208A isolate after 24 hrs by broth microdilution method; procedure, shortened: as §1
[17] = tested on: Streptococcus pneumoniae; assay: Antibacterial activity against penicillin-resistant Streptococcus pneumoniae 33-50B isolate after 24 hrs by broth microdilution method; procedure, shortened: as §1
[18] = tested on: Staphylococcus haemolyticus; assay: Antibacterial activity against oxacillin-resistant Staphylococcus haemolyticus 107-1240C isolate after 24 hrs by broth microdilution method; procedure, shortened: as §1
[19] = tested on: Streptococcus pneumoniae; assay: Antibacterial activity against erythromycin-resistant and clindamycin-susceptible Streptococcus pneumoniae 35-405B isolate after 24 hrs by broth microdilution method; procedure, shortened: as §1
[20] = tested on: Corynebacterium jeikeium; assay: Antibacterial activity against Corynebacterium jeikeium 15-196A isolate after 24 hrs by broth microdilution method; procedure, shortened: as §2
[21] = tested on: Staphylococcus; assay: Antibacterial activity against mupirocin-resistant coagulase negative Staphylococcus 63-18A isolate after 24 hrs by broth microdilution method; procedure, shortened: as §1
[22] = tested on: Staphylococcus; assay: Antibacterial activity against quinupristin/dalfopristin-resistant coagulase negative Staphylococcus 90-10840A isolate after 24 hrs by broth microdilution method; procedure, shortened: as §1
[23] = tested on: Streptococcus pneumoniae; assay: Antibacterial activity against penicillin-intermediate resistant Streptococcus pneumoniae ATCC 49619 after 24 hrs by broth microdilution method; conditions: ATCC 49619, 24 h; procedure, shortened: as §1
[24] = tested on: Streptococcus pneumoniae; assay: Antibacterial activity against levofloxacin-resistant Streptococcus pneumoniae 2-2784A isolate after 24 hrs by broth microdilution method; procedure, shortened: as §1
[25] = tested on: Corynebacterium sp.; assay: Antibacterial activity against streptomycin-resistant Corynebacterium sp. 61-5454A isolate after 24 hrs by broth microdilution method; procedure, shortened: as §1
[26] = tested on: Bacillus sp.; assay: Antibacterial activity against trimethoprim/sulfamethaxazole-resistant Bacillus sp. 67-1057A isolate after 24 hrs by broth microdilution method; conditions: Bacillus sp. (in: firmicutes); procedure, shortened: as §1
[27] = tested on: Streptococcus; assay: Antibacterial activity against levafloxacin-resistant viridans group Streptococcus 107-6380A isolate after 24 hrs by broth microdilution method; procedure, shortened: as §1
[28] = tested on: Bacillus sp.; assay: Antibacterial activity against tetracycline-resistant Bacillus sp. 107-1461D isolate after 24 hrs by broth microdilution method; conditions: Bacillus sp. (in: firmicutes); procedure, shortened: as §1
[29] = tested on: Staphylococcus aureus; assay: Antibacterial activity against oxacillin-susceptible Staphylococcus aureus ATCC 29213 after 24 hrs by broth microdilution method; conditions: ATCC 29213, 24 h; procedure, shortened: as §1
[30] = tested on: Staphylococcus; assay: Antibacterial activity against coagulase negative linezolid-resistant Staphylococcus 82-1645A isolate after 24 hrs by broth microdilution method; procedure, shortened: as §1
[31] = tested on: Corynebacterium sp.; assay: Antibacterial activity against doxycyclin-resistant Corynebacterium sp. 105-1513C isolate after 24 hrs by broth microdilution method; procedure, shortened: as §1
[32] = tested on: Streptococcus; assay: Antibacterial activity against mupirocin-resistant viridans group sStreptococcus 32-2395A isolate after 24 hrs by broth microdilution method; procedure, shortened: as §1
[33] = tested on: Streptococcus pneumoniae; assay: Antibacterial activity against multidrug resistant Streptococcus pneumoniae 68-2307B isolate after 24 hrs by broth microdilution method; procedure, shortened: as §1
[34] = tested on: Staphylococcus aureus; assay: Antibacterial activity against quinupristin/dalfopristin-resistant Staphylococcus aureus 300-12053A isolate after 24 hrs by broth microdilution method; procedure, shortened: as §1
[35] = tested on: Streptococcus mitis; assay: Antibacterial activity against penicillin-resistant Streptococcus mitis 61-2900C isolate after 24 hrs by broth microdilution method; procedure, shortened: as §1
[36] = tested on: Enterococcus faecalis; assay: Antibacterial activity against gentamycin and streptomycin-resistant Enterococcus faecalis 39-11D isolate after 24 hrs by broth microdilution method; procedure, shortened: as §1
[37] = tested on: Bacillus sp.; assay: Antibacterial activity against erythromycin-resistant Bacillus sp. 32-2406A isolate after 24 hrs by broth microdilution method; conditions: Bacillus sp. (in: firmicutes); procedure, shortened: as §1
[38] = tested on: Enterococcus faecalis; assay: Antibacterial activity against linezolid-resistant Enterococcus faecalis 15-5341 isolate after 24 hrs by broth microdilution method; procedure, shortened: as §1
[39] = tested on: Streptococcus; assay: Antibacterial activity against multidrug-resistant viridans group Streptococcus 58-1602D isolate after 24 hrs by broth microdilution method; procedure, shortened: as §1
[40] = tested on: Enterococcus faecium; assay: Antibacterial activity against vancomycin-resistant Enterococcus faecium 15-206A isolate with vanA phenotype after 24 hrs by broth microdilution method; procedure, shortened: as §1
[41] = tested on: Bacillus cereus; assay: Antibacterial activity against Bacillus cereus 24-59A isolate after 24 hrs by broth microdilution method
[42] = tested on: Enterococcus faecium; assay: Antibacterial activity against ampicillin and vancomycin-resistant Enterococcus faecium 24-45A isolate after 24 hrs by broth microdilution method; procedure, shortened: as §1
[43] = tested on: Escherichia coli; assay: Antibacterial activity against sEscherichia coli ATCC 25922 after 24 hrs by broth microdilution method; conditions: ATCC 25922, 24 h; procedure, shortened: as §2
[44] = tested on: Enterococcus faecium; assay: Antibacterial activity against linezolid-resistant Enterococcus faecium 11-4103A isolate after 24 hrs by broth microdilution method; procedure, shortened: as §1
[45] = tested on: Streptococcus pneumoniae; assay: Antibacterial activity against erythromycin and clindamycin-resistant Streptococcus pneumoniae 4-38B isolate after 24 hrs by broth microdilution method; procedure, shortened: as §1
[46] = tested on: Staphylococcus aureus; assay: Antibacterial activity against methicillin-resistant Staphylococcus aureus ATCC 33591 after 24 hrs by broth microdilution method; conditions: ATCC 33591, 24 h; procedure, shortened: as §1
[47] = tested on: Enterococcus faecalis; assay: Antibacterial activity against ampicillin and vancomycin-susceptible Enterococcus faecalis ATCC 29212 after 24 hrs by broth microdilution method; conditions: ATCC 29212, 24 h; procedure, shortened: as §1

CCCCCCCCCCCCO[C@@H]1O[C@@H](C)[C@H](O[C@@H]2O[C@@H](C)[C@H](OC(C)=O)[C@@H](O[C@@H]3O[C@@H](C)[C@H](OC(C)=O)[C@@H](O)[C@H]3OC(C)=O)[C@H]2O)[C@@H](O)[C@H]1O
MIC [1]: 2 µg/mL (≈ 2.66 µM)
MIC [2]: 4 µg/mL (≈ 5.33 µM)
MIC [3]: 2 µg/mL (≈ 2.66 µM)
MIC [4]: 4 µg/mL (≈ 5.33 µM)
MIC [5]: 2 µg/mL (≈ 2.66 µM)
MIC [6]: 2 µg/mL (≈ 2.66 µM)
MIC [7]: 4 µg/mL (≈ 5.33 µM)
MIC [8]: 2 µg/mL (≈ 2.66 µM)
MIC [9]: 8 µg/mL (≈ 10.7 µM)
MIC [10]: 8 µg/mL (≈ 10.7 µM)
MIC [11]: 4 µg/mL (≈ 5.33 µM)
MIC [12]: > 32 µg/mL
MIC [13]: 2 µg/mL (≈ 2.66 µM)
MIC [14]: 8 µg/mL (≈ 10.7 µM)
MIC [15]: 4 µg/mL (≈ 5.33 µM)
MIC [16]: 2 µg/mL (≈ 2.66 µM)
MIC [17]: 8 µg/mL (≈ 10.7 µM)
MIC [18]: 4 µg/mL (≈ 5.33 µM)
MIC [19]: 4 µg/mL (≈ 5.33 µM)
MIC [20]: > 32 µg/mL
MIC [21]: 2 µg/mL (≈ 2.66 µM)
MIC [22]: 2 µg/mL (≈ 2.66 µM)
MIC [23]: 8 µg/mL (≈ 10.7 µM)
MIC [24]: 4 µg/mL (≈ 5.33 µM)
MIC [25]: 8 µg/mL (≈ 10.7 µM)
MIC [26]: 2 µg/mL (≈ 2.66 µM)
MIC [27]: 4 µg/mL (≈ 5.33 µM)
MIC [28]: 2 µg/mL (≈ 2.66 µM)
MIC [29]: 2 µg/mL (≈ 2.66 µM)
MIC [30]: 2 µg/mL (≈ 2.66 µM)
MIC [31]: 8 µg/mL (≈ 10.7 µM)
MIC [32]: 4 µg/mL (≈ 5.33 µM)
MIC [33]: 4 µg/mL (≈ 5.33 µM)
MIC [34]: 2 µg/mL (≈ 2.66 µM)
MIC [35]: 8 µg/mL (≈ 10.7 µM)
MIC [36]: 2 µg/mL (≈ 2.66 µM)
MIC [37]: 2 µg/mL (≈ 2.66 µM)
MIC [38]: 2 µg/mL (≈ 2.66 µM)
MIC [39]: 4 µg/mL (≈ 5.33 µM)
MIC [40]: 2 µg/mL (≈ 2.66 µM)
MIC [41]: 2 µg/mL (≈ 2.66 µM)
MIC [42]: 2 µg/mL (≈ 2.66 µM)
MIC [43]: > 32 µg/mL
MIC [44]: 2 µg/mL (≈ 2.66 µM)
MIC [45]: 4 µg/mL (≈ 5.33 µM)
MIC [46]: 8 µg/mL (≈ 10.7 µM)
MIC [47]: 4 µg/mL (≈ 5.33 µM)
